According to ChEMBL document CHEMBL1136891, “1,3-dialkyl-8-N-substituted benzyloxycarbonylamino-9-deazaxanthines as potent adenosine receptor ligands: Design, synthesis, structure-affinity and structure-selectivity relationships” (Bioorg Med Chem, 2009):
Values after ≈ are worked out from the molar mass of the structure shown.

What was measured:
Adenosine receptor A2b [1] = target: T1, Adenosine receptor A2b (Homo sapiens, UniProt P29275); experiment: Displacement of [3H]DPCPX from human recombinant adenosine A2B receptor expressed in HEK293 cells by beta scintillation counter; format: cell-based
T1 sequence (P29275 whole entry): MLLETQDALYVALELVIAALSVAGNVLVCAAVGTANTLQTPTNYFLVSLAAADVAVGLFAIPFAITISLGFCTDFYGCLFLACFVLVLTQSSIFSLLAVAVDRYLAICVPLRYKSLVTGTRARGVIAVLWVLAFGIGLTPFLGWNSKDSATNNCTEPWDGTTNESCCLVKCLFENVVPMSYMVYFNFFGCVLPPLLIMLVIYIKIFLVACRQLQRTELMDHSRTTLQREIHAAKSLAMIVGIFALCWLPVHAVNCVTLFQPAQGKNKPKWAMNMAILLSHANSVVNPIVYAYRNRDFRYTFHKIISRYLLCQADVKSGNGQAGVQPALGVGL
Summary of the method: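 Competition binding on membranes from transfected HEK-293 cells expressing hA2B, using 35 nM [3H]DPCPX. Non-specific binding was defined with NECA. Incubation was 30 min at 25 °C, followed by filtration and scintillation counting. Ki values are means of two independent experiments in duplicate.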

Adenosine receptor A2a [2] = target: T2, Adenosine receptor A2a (Homo sapiens, UniProt P29274); experiment: Displacement of [3H]ZM241385 from human recombinant adenosine A2A receptor expressed in HeLa cells by beta scintillation counter; format: cell-based
Homo sapiens = organism: Homo sapiens; experiment: Selectivity index, ratio of Ki for human recombinant adenosine A2A receptor to Ki for human recombinant adenosine A2B receptor
Summary of the method: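 Competition binding on membranes at 25 °C for 30 min, then filtration and beta scintillation counting. hA2A: transfected HeLa cells, 3 nM [3H]ZM241385, non-specific binding with 50 µM NECA. hA2B: transfected HEK-293 cells, 35 nM [3H]DPCPX, non-specific binding with 400 µM NECA. Ki values are means of two independent duplicate experiments. SI = Ki hA2A / Ki hA2B.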

Adenosine receptor A2a [3] = target: T2, Adenosine receptor A2a; experiment: Displacement of [3H]ZM241385 from human recombinant adenosine A2A receptor expressed in HeLa cells at 1 uM by beta scintillation counter
Adenosine receptor A1 = target: T3, Adenosine receptor A1 (Homo sapiens, UniProt P30542); experiment: Displacement of [3H]DPCPX from human recombinant adenosine A1 receptor expressed in CHO cells by beta scintillation counter; format: cell-based
T3 sequence (P30542 whole entry): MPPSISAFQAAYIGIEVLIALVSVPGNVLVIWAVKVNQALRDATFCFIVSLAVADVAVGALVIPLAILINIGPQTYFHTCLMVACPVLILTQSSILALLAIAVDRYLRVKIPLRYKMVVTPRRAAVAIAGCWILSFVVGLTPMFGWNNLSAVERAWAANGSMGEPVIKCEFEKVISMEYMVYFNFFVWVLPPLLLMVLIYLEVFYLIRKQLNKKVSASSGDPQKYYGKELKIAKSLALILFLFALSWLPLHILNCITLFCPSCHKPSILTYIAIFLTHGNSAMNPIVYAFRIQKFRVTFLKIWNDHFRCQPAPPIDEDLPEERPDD
Summary of the method: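 Membranes from CHO cells expressing hA1, labelled with 2 nM [3H]DPCPX. Non-specific binding was defined with excess (R)-PIA. Incubated 25 °C for 60 min, then filtered and counted. Ki values are means of two independent experiments with duplicate points.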

Adenosine receptor A3 = target: T4, Adenosine receptor A3 (Homo sapiens, UniProt P0DMS8); experiment: Displacement of [3H]NECA from human recombinant adenosine A3 receptor expressed in HeLa cells by beta scintillation counter; format: cell-based
T4 sequence (P0DMS8 whole entry): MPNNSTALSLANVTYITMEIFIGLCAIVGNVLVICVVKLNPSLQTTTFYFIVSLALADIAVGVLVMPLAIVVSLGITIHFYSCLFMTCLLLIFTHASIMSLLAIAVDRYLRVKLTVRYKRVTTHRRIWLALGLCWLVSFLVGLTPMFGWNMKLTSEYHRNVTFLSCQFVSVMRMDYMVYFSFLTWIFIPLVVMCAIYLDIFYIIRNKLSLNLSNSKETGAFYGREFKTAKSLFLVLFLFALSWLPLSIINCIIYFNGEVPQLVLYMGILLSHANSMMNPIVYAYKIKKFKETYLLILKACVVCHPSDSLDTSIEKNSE
Summary of the method: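 HeLa-hA3 membranes labelled with 30 nM [3H]NECA. Non-specific binding was defined with (R)-PIA. Incubation was 180 min at 25 °C, then filtration and scintillation counting. Ki values are means of two independent experiments with duplicate points.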

[4] = Solubility in water; format: physicochemical
Summary of the method: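 Compound stock at 1 mg/ml in DMSO, added in small portions (typically 14 additions) to 50 mM Tris/HCl pH 7.4 at room temperature, keeping final DMSO below 5%. Precipitation was detected as light-scattering absorbance at 600–820 nm. The solubility limit was taken from a bilinear fit of absorbance versus DMSO added. Mean ± SEM of two assays.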

Adenosine receptor A2a [5] = target: Adenosine receptor A2a (Rattus norvegicus, UniProt P30543); experiment: Antagonist activity at adenosine A2A receptor in Wistar-Kyoto rat aorta assessed as inhibition of phenylephrine-induced contraction treated 30 mins before phenylephrine challenge measured after 60 mins
Adenosine receptor A2b [6] = target: T5, Adenosine receptor A2b (Rattus norvegicus, UniProt P29276); experiment: Antagonist activity at adenosine A2B receptor in Wistar-Kyoto rat colon assessed as inhibition of NECA-induced relaxation after 30 mins; conditions: read-out: pA2 (converted)
T5 sequence (P29276 whole entry): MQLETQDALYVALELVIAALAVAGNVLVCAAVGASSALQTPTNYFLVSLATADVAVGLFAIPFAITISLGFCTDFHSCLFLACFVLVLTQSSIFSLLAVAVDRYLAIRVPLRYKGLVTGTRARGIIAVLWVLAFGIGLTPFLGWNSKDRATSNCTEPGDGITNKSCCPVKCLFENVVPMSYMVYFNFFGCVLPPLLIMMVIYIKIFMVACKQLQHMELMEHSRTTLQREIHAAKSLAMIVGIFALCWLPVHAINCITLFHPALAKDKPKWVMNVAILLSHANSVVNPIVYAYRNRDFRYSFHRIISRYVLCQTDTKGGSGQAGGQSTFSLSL

[7] = target: T6, Adenosine receptor A2b (Homo sapiens) (UniProt P29275); experiment: Displacement of [3H]DPCPX from human recombinant adenosine A2B receptor expressed in HEK293 cells at 1 uM by beta scintillation counter; format: cell-based
T6 sequence (whole entry): T1 sequence (P29275 whole entry)

T2 sequence (P29274 whole entry): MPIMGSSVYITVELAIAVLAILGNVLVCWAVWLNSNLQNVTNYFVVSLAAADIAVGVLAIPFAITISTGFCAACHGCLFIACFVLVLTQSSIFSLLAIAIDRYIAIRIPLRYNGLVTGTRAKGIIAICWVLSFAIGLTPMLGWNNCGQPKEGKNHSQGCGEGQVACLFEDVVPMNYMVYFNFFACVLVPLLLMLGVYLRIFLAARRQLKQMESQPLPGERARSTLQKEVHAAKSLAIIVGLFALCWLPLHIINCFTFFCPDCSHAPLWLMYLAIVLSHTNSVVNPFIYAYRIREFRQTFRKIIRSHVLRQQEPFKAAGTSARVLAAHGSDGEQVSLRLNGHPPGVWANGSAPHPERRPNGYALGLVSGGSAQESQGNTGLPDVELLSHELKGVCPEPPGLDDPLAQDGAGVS
Chain of Adenosine receptor A2a (Rattus norvegicus, UniProt P30543) (P30543 whole entry): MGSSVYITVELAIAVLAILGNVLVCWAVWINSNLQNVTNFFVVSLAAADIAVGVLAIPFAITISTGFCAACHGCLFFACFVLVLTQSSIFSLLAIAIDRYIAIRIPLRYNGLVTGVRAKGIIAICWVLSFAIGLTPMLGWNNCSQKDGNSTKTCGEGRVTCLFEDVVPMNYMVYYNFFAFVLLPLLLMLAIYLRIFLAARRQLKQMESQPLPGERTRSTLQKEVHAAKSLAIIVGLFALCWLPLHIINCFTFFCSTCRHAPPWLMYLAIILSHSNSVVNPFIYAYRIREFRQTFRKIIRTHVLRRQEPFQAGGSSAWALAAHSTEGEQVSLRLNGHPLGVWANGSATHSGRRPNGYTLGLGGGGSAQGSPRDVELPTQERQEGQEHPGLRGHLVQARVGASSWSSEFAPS

Structure (SMILES)	Ki (Adenosine receptor A2b [1]) [nM]	Ki (Adenosine receptor A2a [2]) [nM]	Ratio Ki (Homo sapiens)	inhibition (Adenosine receptor A2a [3]) [%]	Ki (Adenosine receptor A1) [nM]	Ki (Adenosine receptor A3) [nM]	solubility [4] [µg/mL]	Kb (Adenosine receptor A2a [5]) [nM]	Kb (Adenosine receptor A2b [6]) [nM]	inhibition [7] [%]
CCCn1c(=O)c2[nH]c(-c3ccc(COC(=O)Nc4ccon4)cc3)cc2n(CCC)c1=O	1.7	21.9	12.9	–	–	–	–	–	–	–
Cn1c(=O)c2[nH]c(-c3ccc(COC(=O)Nc4ccco4)cc3)cc2n(C)c1=O	3.2	18.2	5.6	–	–	–	–	–	–	–
Cn1c(=O)c2[nH]c(-c3ccc(COC(=O)Nc4cccs4)cc3)cc2n(C)c1=O	1	15.1	15.1	–	–	–	–	–	–	–
CCCn1c(=O)c2[nH]c(-c3ccc(COC(=O)Nc4cnccn4)cc3)cc2n(CCC)c1=O	7.8	35.5	4.6	–	–	–	–	–	–	–
CCCn1c(=O)c2[nH]c(-c3ccc(COC(=O)Nc4ccccc4)cc3)cc2n(C)c1=O	13.8	–	–	15	–	–	–	–	–	–
Cn1c(=O)c2[nH]c(-c3ccc(COC(=O)Nc4ccccc4)cc3)cc2n(C)c1=O	2.8	34.7	12.6	–	2.2	275	–	–	–	–
CCCn1c(=O)c2[nH]c(-c3ccc(COC(=O)N4CCN(c5ccc(F)cc5)CC4)cc3)cc2n(CCC)c1=O	42.7	50.1	1.2	–	–	–	–	–	–	–
CCCn1c(=O)c2[nH]c(-c3ccc(COC(=O)Nc4ccsc4)cc3)cc2n(CCC)c1=O	501	3310	6.6	–	–	–	–	–	–	–
Cn1c(=O)c2[nH]c(-c3ccc(COC(=O)Nc4ccsc4)cc3)cc2n(C)c1=O	0.8	10.5	12.6	–	10	363	21.5 (≈ 52.4 µM)	28.2	2.19	–
CCCn1c(=O)c2[nH]c(-c3ccc(COC(=O)Nc4cc[nH]n4)cc3)cc2n(CCC)c1=O	5.9	10	1.7	–	–	–	–	–	–	–
Cn1c(=O)c2[nH]c(-c3ccc(COC(=O)Nc4ccccn4)cc3)cc2n(C)c1=O	81.3	490	6	–	–	–	–	–	–	–
Cn1c(=O)c2[nH]c(-c3ccc(COC(=O)N4CCN(c5ccccc5)CC4)cc3)cc2n(C)c1=O	11.5	132	11.5	–	–	–	–	–	–	–
CCCn1c(=O)c2[nH]c(-c3ccc(COC(=O)Nc4ccc(F)cc4)cc3)cc2n(CCC)c1=O	2	118	59	–	0.4	71	–	–	–	–
Cn1c(=O)c2[nH]c(-c3ccc(COC(=O)N4CCc5ccccc5C4)cc3)cc2n(C)c1=O	2.1	43.7	20.4	–	–	–	–	–	–	–
CCCn1c(=O)c2[nH]c(-c3ccc(COC(=O)Nc4ccccc4)cc3)cc2n(CCC)c1=O	7.1	28.8	4.1	–	20.4	331	27 (≈ 58.6 µM)	–	–	–
CCCn1c(=O)c2[nH]c(-c3ccc(COC(=O)N4CCN(c5cccc(Cl)c5)CC4)cc3)cc2n(CCC)c1=O	24	28.2	1.2	–	–	–	–	–	–	–
Cn1c(=O)c2[nH]c(-c3ccc(COC(=O)NCc4ccccc4)cc3)cc2n(C)c1=O	16.2	1000	61.6	–	–	–	–	–	–	–
CCCn1c(=O)c2[nH]c(-c3ccc(COC(=O)Nc4cccs4)cc3)cc2n(CCC)c1=O	602	2240	3.7	–	–	–	–	–	–	–
Cn1c(=O)c2[nH]c(-c3ccc(COC(=O)Nc4ccc(F)cc4)cc3)cc2n(C)c1=O	9.5	72.4	7.6	–	17.8	871	–	–	–	–
CCCn1c(=O)c2[nH]c(-c3ccc(COC(=O)N4CCN(c5ccccc5)CC4)cc3)cc2n(CCC)c1=O	–	447	–	–	–	–	–	–	–	46
